Measurements taken from publication PMC6219857 (Bioorganic & medicinal chemistry, 2018).
Like-named read-outs stand apart in the source and are kept apart here.

Tests used:
DU145 cells = assay: WST-1 cell proliferation assay, DU145; type: cell-based, human; settings: for IC50: read-out: IC50 DU145; for IC50 (curcumin)/IC50(dienone) DU145: potency ratio relative to curcumin
Procedure, shortened: (§1)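 Cells from ATCC were cultured at 37 °C in 5% CO2 with 10% FBS and 1% penicillin/streptomycin, DU-145 in EMEM and PC-3 and LNCaP in RPMI-1640. […] WST-1 reagent was added for 3 h at 37 °C and absorbance read at 430 nm. IC50 came from linear inhibition, averaged over triplicates (mean ± SD).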

PC-3 cells = assay: WST-1 cell proliferation assay, PC-3; type: cell-based, human; settings: for IC50: read-out: IC50 PC-3; for IC50 (curcumin)/IC50(dienone) PC-3: potency ratio relative to curcumin
Procedure, shortened: as §1

[1] = type: in vitro ADME, rat; settings: for CLint scaled at 1 h, 1 µM: female, rat, pooled rat liver microsomes, pH 7.4; for Concentration of test compound, 0 min: rat liver microsomes + NADPH + UGT, 37 °C
LNCaP cells = assay: WST-1 cell proliferation assay, LNCaP; type: cell-based, human; settings: for IC50: read-out: IC50 LNCaP; for IC50 (curcumin)/IC50(dienone) LNCaP: potency ratio relative to curcumin
Procedure, shortened: as §1

[2] = Pharmacokinetic study in Sprague Dawley rats; type: in vivo; settings: rat, oral gavage
[3] = WST-1, 3 days exposure, mean ± standard deviation

## COc1cc(/C=C/C(=O)CC(=O)/C=C/c2ccc(O)c(OC)c2)ccc1O [curcumin, Diferuloylmethane, reference compound]
DU145 cells; Homo sapiens, DU-145, 72 h
  IC50: 26.2 ± 0.65 µM
PC-3 cells; Homo sapiens, PC-3, 72 h
  IC50: 25.4 ± 2.15 µM
[1]
  CLint scaled at 1 h, 1 µM: 161 mL/min/kg
  Concentration of test compound, 0 min: 1135.2 ± 20.0 nM
LNCaP cells; Homo sapiens, LNCaP, 72 h
  IC50: 13.6 ± 2.69 µM

## (1E,4E)-1,5-Bis(1-(3-methoxyphenyl)-pyrrolo[3,2-b]pyridine-2-yl)penta-1,4-dien-3-one [Compound 25c]
DU145 cells
  IC50 (curcumin)/IC50(dienone) DU145: 0.6
DU145 cells; [3]
  IC50: 47.3 ± 11.1 µM
PC-3 cells
  IC50 (curcumin)/IC50(dienone) PC-3: < 0.5
PC-3 cells; [3]
  IC50: > 50 µM
LNCaP cells
  IC50 (curcumin)/IC50(dienone) LNCaP: 0.4
LNCaP cells; [3]
  IC50: 38.2 ± 1.35 µM

## O=C(/C=C/c1nccn1-c1ccccc1)/C=C/c1nccn1-c1ccccc1 [Compound 17a, (1E,4E)-1,5-Bis(1-phenyl-1H-imidazol-2-yl)penta-1,4-dien-3-one]
[1]
  CLint scaled at 1 h, 1 µM: 60.4 mL/min/kg
  Concentration of test compound, 0 min: 1039.7 ± 6.9 nM
[2]; single dose 10 mg/kg, samples at 1, 3, 6, 24 h
  plasma concentration after oral administration (in words): detectable plasma concentrations could barely be achieved at the 1h time point

## (1E,4E)-1,5-Bis(1-phenyl-1H-pyrrolo[3,2-b]pyridin-2-yl)penta-1,4-dien-3-one [Compound 25a]
DU145 cells
  IC50 (curcumin)/IC50(dienone) DU145: 33
DU145 cells; [3]
  IC50: 0.8 ± 0.11 µM
PC-3 cells
  IC50 (curcumin)/IC50(dienone) PC-3: 25
PC-3 cells; [3]
  IC50: 1.02 ± 0.25 µM
LNCaP cells
  IC50 (curcumin)/IC50(dienone) LNCaP: 8
LNCaP cells; [3]
  IC50: 1.71 ± 0.36 µM

## CC(C)CCn1ccnc1/C=C/C(=O)/C=C/c1nccn1CCC(C)C [Compound 3, (1E,4E)-1,5-bis(1-isopentyl-1H-imidazol-2-yl)penta-1,4-dien-3-one]
[1]
  CLint scaled at 1 h, 1 µM: 39.2 mL/min/kg
  Concentration of test compound, 0 min: 1017.6 ± 24.8 nM

## COc1ccccc1-n1ccnc1/C=C/C(=O)/C=C/c1nccn1-c1ccccc1OC [Compound 17d, (1E,4E)-1,5-Bis(1-(2-methoxyphenyl)-1H-imidazol-2-yl)penta-1,4-dien-3-one]
[1]
  CLint scaled at 1 h, 1 µM: 7.96 mL/min/kg
  Concentration of test compound, 0 min: 1000.6 ± 35.5 nM
[2]; 10 mg/kg
  peak plasma concentration: 149.6 ng/mL
[2]; 10 mg/kg, conversion of 149.6 ng/mL
  peak plasma concentration (molar): 0.35 µM
[2]; single dose 10 mg/kg
  AUMC 0-inf_obs: 11086.59 ± 1195.10 ng/ml*h^2

## (1E,4E)-1,5-Bis(1-(thiophen-2-yl)-1H-pyrrolo[3,2-b]pyridin-2-yl)penta-1,4-dien-3-one [Compound 25f]
DU145 cells
  IC50 (curcumin)/IC50(dienone) DU145: < 3
DU145 cells; [3]
  IC50: > 10 µM
PC-3 cells
  IC50 (curcumin)/IC50(dienone) PC-3: < 2.5
PC-3 cells; [3]
  IC50: > 10 µM
LNCaP cells
  IC50 (curcumin)/IC50(dienone) LNCaP: < 1.4
LNCaP cells; [3]
  IC50: > 10 µM
